Test results: ChEMBL document CHEMBL1130236, “Design and synthesis of imidazoline derivatives active on glucose homeostasis in a rat model of type II diabetes. 1. Synthesis and biological activities of N-benzyl-N'-(arylalkyl)-2-(4',5'-dihydro-1'H-imidazol-2'-yl)piperazines ” (1997)

Key:
Rattus norvegicus [1] = experiment: The glycemia values 30 minutes after glucose administration to streptozotocin rats; assay type: functional
In short: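 Male Wistar rats (3-month, ~250 g) made diabetic with streptozotocin 35 mg/kg iv in citrate buffer; used 2 weeks later if basal glycemia was 7–10 mM. Single ip dose of 100 µmol/kg (hydrochloride salt), then iv glucose 0.5 g/kg under pentobarbital. Plasma glucose was read by analyzer at 30 min and expressed as % variation versus untreated STZ rats.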

Rattus norvegicus [2] = experiment: The rate of glucose disappearance between 5 and 30 minutes after glucose administration; assay type: functional, organism-based
In short: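 In the intravenous glucose tolerance test (0.5 g/kg, saphenous vein, pentobarbital anesthesia), STZ-diabetic male Wistar rats had received a single 100 µmol/kg ip dose beforehand. Plasma glucose was sampled from the tail at 5–30 min. The glucose disappearance rate K was computed over 5–30 min and expressed as % variation versus untreated STZ rats.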

Rattus norvegicus [3] = experiment: The incremental glycemia values after glucose administration (0.5 g/kg iv), to rats treated with streptozotocin (35 mg/kg iv); assay type: functional
In short: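 STZ (35 mg/kg iv) male Wistar rats were selected after 2 weeks with basal glycemia 7–10 mM and […]. They received 100 µmol/kg ip once before an iv glucose load. Tail blood was taken at 0, 5, 10, 15, 20 and 30 min. The glucose increment over baseline was integrated over 30 min and normalized as (treated−untreated STZ)/(untreated STZ−nondiabetic control)×100.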

Rattus norvegicus [4] = experiment: The incremental plasma insulin values over 30 minutes after glucose administration.; assay type: functional
In short: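 Moderately diabetic STZ Wistar rats were given 100 µmol/kg ip once, then 0.5 g/kg iv glucose under pentobarbital. Tail-vein plasma from 0–30 min was stored at −20 °C, and insulin was measured by radioimmunoassay (lower limit 19.5 pmol/L). The incremental insulin over baseline was integrated over 30 min and expressed as % variation versus untreated STZ rats.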

Compound | G30 (Rattus norvegicus [1]) | K (Rattus norvegicus [2]) | Delta G (Rattus norvegicus [3]) | Delta I (Rattus norvegicus [4])
CCN1CCN(Cc2ccccc2Cl)C(C2=NCCN2)C1 (stereo not drawn) | 38% | 34% | 108% | 
CN1CCN(Cc2c(Cl)cccc2Cl)C(C2=NCCN2)C1 (stereo not drawn) | 59% | 107% | 103% | 
CN1CCN(Cc2ccc(Cl)cc2)C(C2=NCCN2)C1 (stereo not drawn) | 68% | 110% | 0% | 
CN1CCN(Cc2ccccc2Cl)CC1C1=NCCN1 (stereo not drawn) | 97% | 148% | 93% | 
Clc1ccc(CN2CCN(Cc3ccc(Cl)cc3Cl)C(C3=NCCN3)C2)c(Cl)c1 (stereo not drawn) | 18% | 22% | 0% | 
c1ccc(CN2CCN(Cc3ccccc3)C(C3=NCCN3)C2)cc1 (stereo not drawn) | 33% | 43% | 0% | 
CN1CCN(Cc2cccc(Cl)c2)C(C2=NCCN2)C1 (stereo not drawn) | 23% | 39% | 0% | 
CCCN1CCN(Cc2ccc(Cl)cc2Cl)C(C2=NCCN2)C1 (stereo not drawn) | 80% | 104% | 24% | 
CC(C)N1CCN(Cc2ccccc2Cl)CC1C1=NCCN1 (stereo not drawn) | 96% | 95% | 112% | 
CN1CCN(Cc2ccc(Cl)cc2Cl)CC1C1=NCCN1 (stereo not drawn) | 102% | 152% | 34% | 
CN1CCN(Cc2ccc(Cl)cc2Cl)C(C2=NCCN2)C1 (stereo not drawn) | 112% |  | 105% | 221%
CN1CCN(Cc2ccccc2F)C(C2=NCCN2)C1 (stereo not drawn) | 52% | 108% | 72% | 
COc1cccc(CN2CCN(C)CC2C2=NCCN2)c1OC (stereo not drawn) | 58% | 55% | 0% | 60%
CN1CCN(Cc2ccccc2)C(C2=NCCN2)C1 (stereo not drawn) | 23% | 67% | 0% | 16%
c1ccc2c(c1)OCC(C1=NCCN1)O2 (stereo not drawn) [IDAZOXAN] | 48% | 79% | 8% | 
COc1cccc(CN2CCN(C)CC2C2=NCCN2)c1 (stereo not drawn) | 68% | 57% | 23% | 88%

Compound | G30 (Rattus norvegicus [1]) | K (Rattus norvegicus [2]) | Delta G (Rattus norvegicus [3]) | Delta I (Rattus norvegicus [4])
CN1CCN(Cc2ccc(F)cc2F)C(C2=NCCN2)C1 (stereo not drawn) | 106% | 97% | 102% | 
CN1CCN(Cc2ccccc2C(F)(F)F)C(C2=NCCN2)C1 (stereo not drawn) | 64% | 63% | 94% | 
CCN1CCN(Cc2ccccc2Cl)CC1C1=NCCN1 (stereo not drawn) | 50% | 106% | 70% | 
CN1CCN(Cc2cccc(Cl)c2Cl)C(C2=NCCN2)C1 (stereo not drawn) | 36% | 53% | 0% | 
Clc1ccccc1CN1CCN(Cc2ccccc2Cl)C(C2=NCCN2)C1 (stereo not drawn) | 0% | 36% | 0% | 
CN1CCN(Cc2cc(Cl)cc(Cl)c2)C(C2=NCCN2)C1 (stereo not drawn) | 70% | 117% | 0% | 
CCCN1CCN(Cc2ccccc2Cl)C(C2=NCCN2)C1 (stereo not drawn) | 17% | 37% | 0% | 25%
Cc1ccccc1CN1CCN(C)CC1C1=NCCN1 (stereo not drawn) | 48% | 81% | 24% | 
Clc1ccccc1CN1CCNCC1C1=NCCN1 (stereo not drawn) | 0% | 11% | 0% | 
COc1ccccc1CN1CCN(C)CC1C1=NCCN1 (stereo not drawn) | 56% | 39% | 47% | 
CC(C)CN1CCN(Cc2ccc(Cl)cc2Cl)C(C2=NCCN2)C1 (stereo not drawn) | 95% | 119% | 110% | 623%
CN1CCN(Cc2ccccc2Cl)C(C2=NCCN2)C1 (stereo not drawn) | 103% | 98% | 81% | 109%
c1ccc(C(CC2=NCCN2)c2ccccn2)cc1 (stereo not drawn) [MIDAGLIZOLE] | 121% |  | 32% | 
CN1CCN(Cc2ccc(Cl)c(Cl)c2)C(C2=NCCN2)C1 (stereo not drawn) | 47% | 42% | 36% | 
CC(C)N1CCN(Cc2ccccc2Cl)C(C2=NCCN2)C1 (stereo not drawn) | 83% | 44% | 84% | 
